Read-outs that look alike come from different tables or passages of the source.
Columns and labels:
ABCG2 p.Q141K variant = assay type: in vivo, human
In short: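 Open-label fixed-sequence crossover in 11 healthy non-smoking adults aged 18–64. Single oral rosuvastatin 10 mg given after an overnight fast, with fasting continued 4 h. Heparinised venous plasma was stored at −70°C and analysed by LC–MS. ABCG2 c.421C>A was genotyped blind by PCR and Sanger sequencing. Nine CC and two CA subjects were compared at T = 0 h and by noncompartmental PK, using log-transformed geometric means and unpaired t-tests.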

[1] = assay type: in vivo, human; conditions: for AUC(0-t) / V/F/kg: geometric mean (90% CI)
OATP1B1 = biological target: T1, OATP1B1 (Homo sapiens, UniProt Q9Y6L6); assay type: cell-based; conditions: HEK293 OATP1B1 cells
T1 sequence (Q9Y6L6 1-691): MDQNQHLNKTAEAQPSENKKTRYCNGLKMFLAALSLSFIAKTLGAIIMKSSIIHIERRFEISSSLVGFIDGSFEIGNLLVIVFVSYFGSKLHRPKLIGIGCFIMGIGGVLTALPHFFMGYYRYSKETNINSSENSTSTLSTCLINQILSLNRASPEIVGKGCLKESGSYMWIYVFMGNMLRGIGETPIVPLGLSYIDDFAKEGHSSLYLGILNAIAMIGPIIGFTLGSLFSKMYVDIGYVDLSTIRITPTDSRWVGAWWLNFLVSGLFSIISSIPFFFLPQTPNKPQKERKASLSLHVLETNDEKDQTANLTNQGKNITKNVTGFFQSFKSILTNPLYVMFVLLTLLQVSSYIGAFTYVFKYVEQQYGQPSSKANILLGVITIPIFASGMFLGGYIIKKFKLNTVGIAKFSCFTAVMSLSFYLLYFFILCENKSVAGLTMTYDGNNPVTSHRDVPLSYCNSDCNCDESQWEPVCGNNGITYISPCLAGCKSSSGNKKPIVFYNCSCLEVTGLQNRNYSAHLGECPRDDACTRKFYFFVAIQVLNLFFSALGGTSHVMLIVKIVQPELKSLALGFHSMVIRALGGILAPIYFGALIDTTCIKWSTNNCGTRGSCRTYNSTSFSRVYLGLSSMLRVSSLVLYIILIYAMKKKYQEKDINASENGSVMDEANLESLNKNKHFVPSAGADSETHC
In short: (§1)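 Transporter-overexpressing HEK293 cells were cultured in DMEM with 10% FBS, 1% penicillin/streptomycin and selection antibiotics at 37°C, 5% CO₂. Test compounds were screened at 10 μM and 30 μM, and uptake was quantified as normalised peak areas. For OATP1B1/1B3, uptake was compared with empty-vector cells, and for OATP1B1 also with cells treated with the inhibitor cyclosporine A.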

OATP1B3 = biological target: T2, OATP1B3 (Homo sapiens, UniProt Q9NPD5); assay: Substrate screening in HEK293 cells expressing OATP1B3; assay type: cell-based
T2 sequence (Q9NPD5 1-702): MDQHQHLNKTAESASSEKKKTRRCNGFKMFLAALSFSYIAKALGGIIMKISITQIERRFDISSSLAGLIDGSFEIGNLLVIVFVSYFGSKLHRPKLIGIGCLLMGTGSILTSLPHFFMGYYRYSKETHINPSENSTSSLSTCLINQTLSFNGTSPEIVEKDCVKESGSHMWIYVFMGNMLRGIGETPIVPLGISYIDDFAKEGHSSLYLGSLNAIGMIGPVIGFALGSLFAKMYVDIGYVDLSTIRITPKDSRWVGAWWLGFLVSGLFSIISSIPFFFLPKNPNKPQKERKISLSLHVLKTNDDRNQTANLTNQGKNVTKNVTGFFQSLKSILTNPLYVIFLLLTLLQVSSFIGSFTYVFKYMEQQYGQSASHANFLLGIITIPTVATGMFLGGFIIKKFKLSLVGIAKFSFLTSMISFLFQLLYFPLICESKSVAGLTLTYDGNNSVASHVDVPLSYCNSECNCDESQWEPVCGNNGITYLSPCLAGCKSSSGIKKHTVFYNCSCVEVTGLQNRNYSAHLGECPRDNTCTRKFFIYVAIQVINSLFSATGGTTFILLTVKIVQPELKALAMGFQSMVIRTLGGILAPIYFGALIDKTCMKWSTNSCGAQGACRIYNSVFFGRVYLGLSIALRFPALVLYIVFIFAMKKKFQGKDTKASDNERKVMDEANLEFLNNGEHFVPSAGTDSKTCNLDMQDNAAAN
In short: as §1

BCRP = biological target: T3, BCRP (Homo sapiens, UniProt Q9UNQ0); assay type: cell-based
T3 sequence (Q9UNQ0 1-655): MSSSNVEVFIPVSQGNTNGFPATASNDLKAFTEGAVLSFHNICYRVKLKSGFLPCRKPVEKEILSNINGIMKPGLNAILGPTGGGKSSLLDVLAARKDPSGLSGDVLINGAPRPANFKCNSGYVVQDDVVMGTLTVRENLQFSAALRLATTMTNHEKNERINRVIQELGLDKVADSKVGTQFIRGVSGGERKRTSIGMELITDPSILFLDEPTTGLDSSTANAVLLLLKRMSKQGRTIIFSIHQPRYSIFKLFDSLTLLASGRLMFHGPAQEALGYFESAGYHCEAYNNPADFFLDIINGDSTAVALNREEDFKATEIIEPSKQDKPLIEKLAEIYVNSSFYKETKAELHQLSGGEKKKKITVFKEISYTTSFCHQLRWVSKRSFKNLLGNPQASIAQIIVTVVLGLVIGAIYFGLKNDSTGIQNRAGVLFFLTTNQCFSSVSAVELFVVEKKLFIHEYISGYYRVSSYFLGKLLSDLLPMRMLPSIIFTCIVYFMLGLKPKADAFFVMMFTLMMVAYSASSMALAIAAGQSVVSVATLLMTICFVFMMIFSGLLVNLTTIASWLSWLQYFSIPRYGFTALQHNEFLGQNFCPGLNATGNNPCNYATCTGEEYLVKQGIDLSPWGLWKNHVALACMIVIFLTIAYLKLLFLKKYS
In short: as §1

P-gp = P-gp (Homo sapiens, UniProt P08183); assay: Inhibitor screening of [3H]digoxin accumulation in HEK293 cells expressing P-gp; assay type: cell-based
In short: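 HEK293 lines overexpressing the named transporter were grown in DMEM with 10% FBS, 1% penicillin/streptomycin and line-specific selection antibiotics, at 37°C, humidified, 5% CO₂. Cell-based uptake assays measured inhibition of transporter activity.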

[2] = both, human, plasma, oral, 10 mg
[3] = both, human, plasma, oral, 10 mg, AUC0−4, rosuvastatin alone arm
[4] = both, human, plasma, oral, AUC0−4, rosuvastatin + eltrombopag arm
[5] = human, in vivo, listed as rosuvastatin

P-gp, sequence (P08183 whole entry): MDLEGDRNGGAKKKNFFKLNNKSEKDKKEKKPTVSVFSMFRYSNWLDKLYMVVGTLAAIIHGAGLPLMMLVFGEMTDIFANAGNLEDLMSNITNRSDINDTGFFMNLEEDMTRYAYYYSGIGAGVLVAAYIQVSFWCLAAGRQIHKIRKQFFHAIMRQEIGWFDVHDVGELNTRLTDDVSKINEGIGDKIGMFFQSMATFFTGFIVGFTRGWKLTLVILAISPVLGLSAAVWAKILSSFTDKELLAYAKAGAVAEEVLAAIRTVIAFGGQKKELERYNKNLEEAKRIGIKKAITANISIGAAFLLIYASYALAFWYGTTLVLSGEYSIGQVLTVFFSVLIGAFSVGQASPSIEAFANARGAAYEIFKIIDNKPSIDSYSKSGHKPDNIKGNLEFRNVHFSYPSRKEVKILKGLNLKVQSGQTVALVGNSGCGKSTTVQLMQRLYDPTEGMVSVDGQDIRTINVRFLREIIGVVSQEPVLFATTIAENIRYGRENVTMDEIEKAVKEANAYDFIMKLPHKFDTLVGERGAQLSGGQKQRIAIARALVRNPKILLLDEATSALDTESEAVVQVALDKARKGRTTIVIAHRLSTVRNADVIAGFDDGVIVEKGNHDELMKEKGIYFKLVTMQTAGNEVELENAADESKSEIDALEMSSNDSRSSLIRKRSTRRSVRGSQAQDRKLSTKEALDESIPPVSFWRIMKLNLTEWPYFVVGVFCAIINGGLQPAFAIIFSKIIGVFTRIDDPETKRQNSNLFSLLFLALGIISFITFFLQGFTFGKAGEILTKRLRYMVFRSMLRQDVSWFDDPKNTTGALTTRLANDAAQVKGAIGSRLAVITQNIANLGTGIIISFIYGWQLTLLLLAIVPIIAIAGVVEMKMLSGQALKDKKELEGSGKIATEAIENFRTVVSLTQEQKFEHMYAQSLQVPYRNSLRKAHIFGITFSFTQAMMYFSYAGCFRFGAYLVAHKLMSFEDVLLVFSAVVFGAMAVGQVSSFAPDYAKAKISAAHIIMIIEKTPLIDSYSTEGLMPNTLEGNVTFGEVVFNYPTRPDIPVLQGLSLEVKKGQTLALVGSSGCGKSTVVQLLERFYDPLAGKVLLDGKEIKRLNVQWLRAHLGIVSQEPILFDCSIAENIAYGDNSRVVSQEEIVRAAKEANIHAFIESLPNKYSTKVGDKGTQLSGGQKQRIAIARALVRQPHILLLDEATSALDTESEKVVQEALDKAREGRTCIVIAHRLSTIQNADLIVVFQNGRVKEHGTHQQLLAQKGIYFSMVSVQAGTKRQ

CC(C)c1nc(N(C)S(C)(=O)=O)nc(-c2ccc(F)cc2)c1/C=C/[C@@H](O)C[C@@H](O)CC(=O)O [Rosuvastatin, reference compound]
AUC0–4, fold higher in p.Q141K variant vs reference allele (ABCG2 p.Q141K variant; rosuvastatin 10 mg): 2.9 fold | AUC0–INF, fold higher in p.Q141K variant vs reference allele (ABCG2 p.Q141K variant; rosuvastatin 10 mg): 2.6 fold | Cmax, fold higher in p.Q141K variant vs reference allele (ABCG2 p.Q141K variant; rosuvastatin 10 mg): 2.4 fold | AUC(0-inf) ([1]; both, human, plasma, oral): 116 ng·h/mL | CL/F ([1]; both, human, plasma, oral): 19.7 mL/min/kg | Cmax ([1]; both, human, plasma, oral): 10.9 ng/mL | half-life ([1]; both, human, plasma, oral): 528 min | AUC(0-inf) [1, 2]: 69.1 ng·h/mL | CL/F [1, 2]: 32.7 mL/min/kg | Cmax [1, 2]: 5.4 ng/mL | half-life [1, 2]: 624 min | AUC(0-t) [1, 3]: 11.8 ng·h/mL | AUC(0-t) [1, 4]: 25 ng·h/mL | AUC0−4, geometric mean ratio (90% CI) of rosuvastatin + eltrombopag arm to rosuvastatin alone arm ([1]; human, in vivo): 2.12 (1.71–2.62); P = 0.002 | AUC0−INF, geometric mean ratio (90% CI) of rosuvastatin + eltrombopag arm to rosuvastatin alone arm ([1]; human, in vivo): 1.80 (1.49–2.17); P = 0.002 | CL/F/kg, geometric mean ratio (90% CI) of rosuvastatin + eltrombopag arm to rosuvastatin alone arm ([1]; human, in vivo): 0.56 (0.46–0.67); P = 0.02 | Cmax, geometric mean ratio (90% CI) of rosuvastatin + eltrombopag arm to rosuvastatin alone arm ([1]; human, in vivo): 2.01 (1.59–2.53); P = 0.002 | T1/2, geometric mean ratio (90% CI) of rosuvastatin + eltrombopag arm to rosuvastatin alone arm ([1]; human, in vivo): 0.88 (0.78–0.99); P = 0.13 | V/F/kg, geometric mean ratio (90% CI) of rosuvastatin + eltrombopag arm to rosuvastatin alone arm ([1]; human, in vivo): 0.49 (0.38–0.63); P = 0.004 | AUC0−4, geometric mean ratio (90% CI) of rosuvastatin + eltrombopag arm to rosuvastatin alone arm [1, 5]: 2.1 | AUC0−INF, geometric mean ratio (90% CI) of rosuvastatin + eltrombopag arm to rosuvastatin alone arm [1, 5]: 1.8 | Cmax, geometric mean ratio (90% CI) of rosuvastatin + eltrombopag arm to rosuvastatin alone arm [1, 5]: twofold | Tmax ([1]; rosuvastatin + eltrombopag arm): 4 (3.5–5) h | V/F/kg ([1]; rosuvastatin + eltrombopag arm): 14.9 (11.5–17.8) L/kg | V/F/kg ([1]; rosuvastatin + eltrombopag arm, listed as rosuvastatin): 14.9 L/kg | Tmax ([1]; rosuvastatin alone arm): 5 (1.5–5) h | V/F/kg ([1]; rosuvastatin alone arm): 29.3 (22.8–37.7) L/kg | V/F/kg ([1]; rosuvastatin alone arm, listed as rosuvastatin): 29.3 L/kg

O=C(O)c1c(O)c(Cl)cc(Cl)c1O [DCDBA, 3,5‐dichloro‐2,6‐dihydroxybenzoic acid]
Baseline concentrations, heterozygous p.Q141K vs homozygous reference allele (ABCG2 p.Q141K variant; two p.Q141K (CA) vs nine REF (CC) individuals, T = 0 h): not statistically significant | OATP1B1 substrate classification (OATP1B1): not substrates | OATP1B3 substrate classification (OATP1B3): not substrates | AUC0−24, geometric mean ratio (90% CI) of rosuvastatin + eltrombopag arm to rosuvastatin alone arm ([1]; both, human, plasma, oral): 1.03 (0.97–1.10); P = 0.39 | C0 at 0 h ([1]; both, human, plasma, oral): 0.8 ng/mL | Cmax ([1]; both, human, plasma, oral): 0.98 ng/mL | C0 at 0 h [1, 2]: 0.73 ng/mL | Cmax [1, 2]: 1.03 ng/mL | AUC(0-t) [1, 3]: 3.02 ng·h/mL | AUC(0-t) ([1]; both, human, plasma, oral, 10 mg, AUC0−24, rosuvastatin alone arm): 18.6 ng·h/mL | AUC(0-t) [1, 4]: 2.97 ng·h/mL | AUC(0-t) ([1]; both, human, plasma, oral, AUC0−24, rosuvastatin + eltrombopag arm): 19.2 ng·h/mL | Effect of eltrombopag administration on plasma concentrations (in words) ([1]; eltrombopag 75 mg daily for 5 days): did not lead to corresponding increases | AUC0−4, geometric mean ratio (90% CI) of rosuvastatin + eltrombopag arm to rosuvastatin alone arm ([1]; human, in vivo): 0.98 (0.93–1.04); P = 0.72 | C0, geometric mean ratio (90% CI) of rosuvastatin + eltrombopag arm to rosuvastatin alone arm ([1]; human, in vivo): 1.10 (1.00–1.21); P = 0.07 | Cmax, geometric mean ratio (90% CI) of rosuvastatin + eltrombopag arm to rosuvastatin alone arm ([1]; human, in vivo): 0.95 (0.85–1.06); P = 0.49 | Food effects, fasted (AUC0−4) vs fed (AUC4−8) ([1]; human, in vivo): No food effects | Uptake in BCRP-expressing HEK293 cells compared to same cell line with Ko143 (BCRP; 10 μM and 30 μM, 30 min): significantly reduced | BCRP substrate classification (BCRP; HEK293 BCRP cells): BCRP substrates | Effect on intracellular accumulation of P-gp substrate [3H]digoxin (P-gp): did not affect
